From ChEMBL document CHEMBL1123827, “Alpha 2-adrenergic agonists/antagonists: the synthesis and structure-activity relationships of a series of indolin-2-yl and tetrahydroquinolin-2-yl imidazolines” (J Med Chem, 1987)

Columns and labels:
[1] = biological target: T1, Adrenergic receptor alpha-2 (Rattus norvegicus, UniProt P22086+P19328+P22909); assay: Binding affinity against alpha-2 adrenergic receptor was determined by the displacement of [3H]clonidine from rat brain cortical membranes; assay type: cell membranes, Membrane
T1 sequence (P22086 whole entry): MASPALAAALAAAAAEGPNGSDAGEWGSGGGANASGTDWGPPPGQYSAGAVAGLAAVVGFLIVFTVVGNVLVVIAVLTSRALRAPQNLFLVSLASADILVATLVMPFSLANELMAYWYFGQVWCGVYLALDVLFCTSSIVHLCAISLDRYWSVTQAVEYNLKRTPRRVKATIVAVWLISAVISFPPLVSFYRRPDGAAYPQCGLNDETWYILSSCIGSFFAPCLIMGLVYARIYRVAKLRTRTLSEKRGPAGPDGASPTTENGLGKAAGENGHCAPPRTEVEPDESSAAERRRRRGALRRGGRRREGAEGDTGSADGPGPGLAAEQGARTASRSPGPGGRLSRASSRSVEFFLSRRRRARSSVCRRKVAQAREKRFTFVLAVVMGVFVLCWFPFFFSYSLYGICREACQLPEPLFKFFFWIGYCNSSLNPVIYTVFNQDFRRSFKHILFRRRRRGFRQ
T1 sequence (P19328 whole entry): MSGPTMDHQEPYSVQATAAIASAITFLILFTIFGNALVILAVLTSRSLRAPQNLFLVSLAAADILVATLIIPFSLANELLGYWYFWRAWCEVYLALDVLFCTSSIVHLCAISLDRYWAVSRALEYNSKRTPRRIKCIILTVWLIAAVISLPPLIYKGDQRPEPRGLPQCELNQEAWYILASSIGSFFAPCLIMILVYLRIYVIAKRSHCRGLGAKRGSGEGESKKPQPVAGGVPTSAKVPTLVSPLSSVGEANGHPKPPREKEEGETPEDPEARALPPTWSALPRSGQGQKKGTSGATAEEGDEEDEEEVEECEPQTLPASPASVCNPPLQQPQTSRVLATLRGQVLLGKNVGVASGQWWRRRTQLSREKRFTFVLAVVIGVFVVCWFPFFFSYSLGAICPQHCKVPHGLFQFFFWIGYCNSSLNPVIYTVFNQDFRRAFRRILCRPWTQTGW
T1 sequence (P22909 whole entry): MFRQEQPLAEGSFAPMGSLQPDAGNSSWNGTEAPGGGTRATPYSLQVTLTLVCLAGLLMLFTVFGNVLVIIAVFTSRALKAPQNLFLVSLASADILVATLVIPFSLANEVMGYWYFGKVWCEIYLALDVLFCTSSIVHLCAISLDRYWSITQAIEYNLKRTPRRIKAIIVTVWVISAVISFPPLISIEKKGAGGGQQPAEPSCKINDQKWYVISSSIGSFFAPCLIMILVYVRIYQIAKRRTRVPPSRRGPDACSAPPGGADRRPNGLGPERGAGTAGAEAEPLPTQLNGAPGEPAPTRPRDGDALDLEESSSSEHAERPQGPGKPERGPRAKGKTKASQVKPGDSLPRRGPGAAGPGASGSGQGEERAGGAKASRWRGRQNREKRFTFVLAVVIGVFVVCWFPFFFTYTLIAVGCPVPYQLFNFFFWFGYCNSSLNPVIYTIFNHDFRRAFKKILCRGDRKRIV

[2] = biological target: T1, Adrenergic receptor alpha-2; assay: Alpha-2 adrenergic receptor agonistic activity in rat vas deferens.
[3] = biological target: T2, Adrenergic receptor alpha-1 (Rattus norvegicus, UniProt P15823+P23944+P43140); assay: Binding affinity against alpha-1 adrenergic receptor was determined by the displacement of [3H]prazosin from rat brain cortical membranes; value ranges from 6.06-7.06; assay type: cell membranes, Membrane
T2 sequence (P15823 whole entry): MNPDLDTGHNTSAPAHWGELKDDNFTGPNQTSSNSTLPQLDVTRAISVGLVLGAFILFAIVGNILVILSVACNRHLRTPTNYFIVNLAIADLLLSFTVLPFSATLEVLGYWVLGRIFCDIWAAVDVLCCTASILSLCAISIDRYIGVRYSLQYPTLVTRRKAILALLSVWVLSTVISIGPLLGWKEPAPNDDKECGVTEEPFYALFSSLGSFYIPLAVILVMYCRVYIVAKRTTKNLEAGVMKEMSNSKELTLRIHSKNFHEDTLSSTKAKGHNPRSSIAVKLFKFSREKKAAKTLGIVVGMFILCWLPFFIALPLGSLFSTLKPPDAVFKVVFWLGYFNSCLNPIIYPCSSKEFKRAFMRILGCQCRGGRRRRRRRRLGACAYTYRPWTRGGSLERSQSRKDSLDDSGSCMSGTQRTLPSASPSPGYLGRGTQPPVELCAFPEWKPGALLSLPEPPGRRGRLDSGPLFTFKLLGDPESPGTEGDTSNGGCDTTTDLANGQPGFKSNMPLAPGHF
T2 sequence (P23944 whole entry): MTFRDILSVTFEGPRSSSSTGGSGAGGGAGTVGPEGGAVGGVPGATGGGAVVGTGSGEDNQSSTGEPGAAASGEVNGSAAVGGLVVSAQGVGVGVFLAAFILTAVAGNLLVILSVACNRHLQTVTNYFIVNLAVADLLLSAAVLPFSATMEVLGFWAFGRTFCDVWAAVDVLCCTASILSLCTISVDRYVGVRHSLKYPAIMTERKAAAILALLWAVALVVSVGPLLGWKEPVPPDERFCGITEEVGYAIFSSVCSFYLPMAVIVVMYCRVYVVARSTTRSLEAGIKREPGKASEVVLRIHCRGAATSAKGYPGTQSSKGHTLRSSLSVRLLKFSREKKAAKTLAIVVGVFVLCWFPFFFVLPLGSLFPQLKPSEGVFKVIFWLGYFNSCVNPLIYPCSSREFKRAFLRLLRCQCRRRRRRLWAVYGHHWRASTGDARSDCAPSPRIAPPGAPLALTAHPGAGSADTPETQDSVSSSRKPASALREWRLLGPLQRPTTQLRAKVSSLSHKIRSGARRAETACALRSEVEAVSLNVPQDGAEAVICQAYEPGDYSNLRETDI
T2 sequence (P43140 whole entry): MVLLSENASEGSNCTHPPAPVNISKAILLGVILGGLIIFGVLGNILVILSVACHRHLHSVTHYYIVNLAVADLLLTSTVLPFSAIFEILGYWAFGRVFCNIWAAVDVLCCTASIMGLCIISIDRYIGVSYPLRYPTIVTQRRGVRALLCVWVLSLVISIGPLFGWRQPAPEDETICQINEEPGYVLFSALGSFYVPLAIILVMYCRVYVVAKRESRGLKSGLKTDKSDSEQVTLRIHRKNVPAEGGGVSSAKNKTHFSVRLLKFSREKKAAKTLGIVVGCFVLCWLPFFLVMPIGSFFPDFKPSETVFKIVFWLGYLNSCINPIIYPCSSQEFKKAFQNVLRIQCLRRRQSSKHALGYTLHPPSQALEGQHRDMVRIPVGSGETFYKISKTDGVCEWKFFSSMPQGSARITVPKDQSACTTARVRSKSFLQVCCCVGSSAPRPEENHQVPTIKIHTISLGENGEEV
Procedure, shortened: (§1)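 Rat cortex was homogenized in 50 mM Tris pH 7.7, washed twice by centrifugation at 48000g and resuspended in 150 volumes. […] Nonspecific binding was defined with 10 μM phentolamine. Bound label was counted on filters, in triplicate. IC50 by logit plot, converted to Ki by Cheng-Prusoff.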

[4] = biological target: T2, Adrenergic receptor alpha-1; assay: The compound was evaluated for the alpha-1 adrenergic receptor antagonistic activity in rat vas deferens vs methoxamine alpha-1 adrenoceptor antagonism; assay type: functional, tissue-based
Procedure, shortened: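 Vasa deferentia from Sprague-Dawley rats (180–250 g) mounted at 1 g resting tension in oxygenated Krebs at 31 °C. Methoxamine was the reference α1 agonist. Agonist concentration-effect curves were run without and with at least three antagonist concentrations after 10 min preincubation. Potency was taken from Schild analysis, mean of at least three preparations from separate animals.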

[5] = biological target: T1, Adrenergic receptor alpha-2; assay: Alpha-2 adrenergic receptor antagonistic activity in rat vas deferens vs clonidine; assay type: functional, tissue-based
[6] = biological target: T1, Adrenergic receptor alpha-2; assay: Alpha-2 adrenergic receptor antagonistic activity in rat vas deferens vs clonidin; assay type: functional, tissue-based
Procedure, shortened: (§2)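 Vasa deferentia from Sprague-Dawley rats (180–250 g) mounted between platinum ring electrodes at 1 g resting tension in oxygenated Krebs at 37 °C. Single-pulse electrical stimulation (1 ms, 0.15 Hz, lowest voltage giving maximal contraction).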

[7] = system: Mus musculus; assay: Antagonistic activity against clonidine-induced antinociception in mouse after po administration; assay type: functional
Procedure, shortened: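 Swiss Webster mice (18–24 g), 10 per treatment. Test compound was given orally in 0.9% NaCl at 10 mL/kg. […] Mice were observed 5–10 min after PPQ, and those writhing at least 3 times were counted as percent reversal.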

[8] = biological target: T2, Adrenergic receptor alpha-1; assay: Binding affinity against alpha-1 adrenergic receptor was determined by the displacement of [3H]prazosin from rat brain cortical membranes; value ranges from 4.6-30.6; assay type: cell membranes, Membrane; procedure, shortened: as §1
[9] = biological target: T2, Adrenergic receptor alpha-1; assay: Binding affinity against alpha-1 adrenergic receptor was determined by the displacement of [3H]prazosin from rat brain cortical membranes; value ranges from 7.8-34.6; assay type: cell membranes, Membrane; procedure, shortened: as §1
[10] = biological target: T1, Adrenergic receptor alpha-2; assay: The compound was evaluated for the alpha-2 adrenergic receptor antagonistic activity in rat vas deferens vs clonidin; assay type: functional, tissue-based; procedure, shortened: as §2
[11] = biological target: T1, Adrenergic receptor alpha-2; assay: The compound was evaluated for the alpha-2 adrenergic receptor agonistic activity in rat vas deferens; the effect was not yohimbine reversible.

Molecule `CC(C)N(C[C@@]1(C2=NCCN2)Cc2ccccc2N1C)C(C)C` has a Ki [1] of 25.1 nM and an IC50 [2] of 94.8 nM.

`C=CCN1c2ccccc2CC1C1=NCCN1` (stereo not given) showed a Ki [3] of 6.56 nM, a pA2 [4] of 8.02 and a pA2 [5] of 9.07. For the same molecule, the Ki [1] was 0.47 nM.

For `CN1c2ccc(Cl)cc2CC1C1=NCCN1` (stereo not given), the pA2 [6] was 8.56 and the Ki [1] was 1.9 nM.

`c1ccc2c(c1)CC(C1=NCCN1)N2` (stereo not given) was tested, and the pA2 [5] was 8.16 and the Ki [1] was 2.11 nM.

`CN1c2ccccc2CC1C1=NCCN1` (stereo not given) gave an ED50 [7] of 1.3 mg/kg, a pA2 [4] of 7.75 and a Ki [8] of 10.5 nM. It also gave a pA2 [6] of 8.65 and a Ki [1] of 0.45 nM.

For `CN1c2ccc(F)cc2CC1C1=NCCN1` (stereo not given), the pA2 [4] was 8.03, the Ki [9] was 16.4 nM and the pA2 [6] was 8.45. The Ki [1] was 0.91 nM.

With `C[C@@H]1c2ccccc2N(C)[C@@H]1C1=NCCN1` the ED50 [7] was > 300 mg/kg, the pA2 [10] was < 6 and the Ki [1] was 6.9 nM. The IC50 [2] was 3.29 nM.

`COC[C@@]1(C2=NCCN2)Cc2ccccc2N1C` was tested, and the IC50 [11] was 131 nM and the Ki [1] was 38 nM.

Molecule `Cn1c(CC2=NCCN2)cc2ccccc21` has an ED50 [7] of 100 mg/kg, a pA2 [5] of 7.48 and a Ki [1] of 46.7 nM.

In the case of `COC(=O)[C@@H]1[C@H]2C[C@H]3c4[nH]c5ccccc5c4CCN3C[C@@H]2CC[C@@H]1O` [YOHIMBINE], the ED50 [7] is reported as 0.6 mg/kg.

`CCN1c2ccccc2CC1C1=NCCN1` (stereo not given) was tested, and the ED50 [7] was 2.6 mg/kg, the pA2 [6] was 8.91 and the Ki [1] was 0.91 nM.

For `CCCCN1c2ccccc2CC1C1=NCCN1` (stereo not given), the ED50 [7] was 4 mg/kg, the pA2 [5] was 8.8 and the Ki [1] was 3.5 nM.

In the case of `c1ccc2c(c1)OCC(C1=NCCN1)O2` (stereo not given) [IDAZOXAN], the ED50 [7] is reported as 1.6 mg/kg.

Molecule `CCOCCN1c2ccccc2CC1C1=NCCN1` (stereo not given) has an ED50 [7] of 20.5 mg/kg, a pA2 [5] of 7.81 and a Ki [1] of 26 nM.

With `CN1c2ccc(Cc3ccccc3)cc2CC1C1=NCCN1` (stereo not given) the ED50 [7] was > 100 mg/kg, the pA2 [6] was 7.59 and the Ki [1] was 53.6 nM.

With `CN1c2ccccc2C[C@@]1(C)C1=NCCN1` the pA2 [10] was 7.55, the Ki [1] was 3.4 nM and the IC50 [2] was > 300 nM.
